Where two headings read alike, the source gives them in different places.
Key:
[1] = Phase 1 safety evaluation; format: in vivo, human; details: for Dose interruption: due to thrombocytopenia; for tolerability: Chinese patients with r/r B cell NHL, 40-80 mg BID
How it was run: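 3 + 3 escalation of oral test compound, 40, 60 or 80 mg BID 4 h apart, 7 days on and 7 off, after a single dose on D-3. Investigators graded AEs at every visit per CTCAE v5.0. DLT was assessed over cycle 1 and covered grade 4 cytopenias, febrile or bleeding grade ≥3 cytopenias, and grade ≥3 non-hematological toxicity. Safety set: ≥1 dose and ≥1 safety evaluation.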

[2] = test system: r/r B cell NHL or chronic lymphocytic leukemia; details: cited from earlier work
[3] = test system: r/r B cell NHL; test: Phase 1 efficacy; format: in vivo, human

CN(C)Cc1c(C(=O)NCCOc2ccc(C(=O)NO)cc2)oc2ccccc12 [abexinostat, Abexinostat]
TEAE: Abnormal ST segment on electrocardiogram ([1]; 40 mg BID (n = 4), Any grade): 0 n (%)
TEAE: Abnormal T-wave on electrocardiogram ([1]; 40 mg BID (n = 4), Any grade): 0 n (%)
TEAE: Anemia ([1]; 40 mg BID (n = 4), Any grade): 1 (25.0) n (%)
TEAE: Any TEAEs ([1]; 40 mg BID (n = 4), Any grade): 4 (100) n (%)
TEAE: Diarrhea ([1]; 40 mg BID (n = 4), Any grade): 0 n (%)
TEAE: Elevated low-density lipoprotein ([1]; 40 mg BID (n = 4), Any grade): 1 (25.0) n (%)
TEAE: Elevated α-hydroxybutyrate dehydrogenase ([1]; 40 mg BID (n = 4), Any grade): 1 (25.0) n (%)
TEAE: Fatigue ([1]; 40 mg BID (n = 4), Any grade): 1 (25.0) n (%)
TEAE: Hypercholesterolemia ([1]; 40 mg BID (n = 4), Any grade): 1 (25.0) n (%)
TEAE: Hyperglycemia ([1]; 40 mg BID (n = 4), Any grade): 1 (25.0) n (%)
TEAE: Hypertriglyceridemia ([1]; 40 mg BID (n = 4), Any grade): 1 (25.0) n (%)
TEAE: Hyperuricemia ([1]; 40 mg BID (n = 4), Any grade): 1 (25.0) n (%)
TEAE: Hypoalbuminemia ([1]; 40 mg BID (n = 4), Any grade): 2 (50.0) n (%)
TEAE: Hypoproteinemia ([1]; 40 mg BID (n = 4), Any grade): 1 (25.0) n (%)
TEAE: Leukopenia ([1]; 40 mg BID (n = 4), Any grade): 0 n (%)
TEAE: Lymphopenia ([1]; 40 mg BID (n = 4), Any grade): 0 n (%)
TEAE: Nausea ([1]; 40 mg BID (n = 4), Any grade): 0 n (%)
TEAE: Neutropenia ([1]; 40 mg BID (n = 4), Any grade): 1 (25.0) n (%)
TEAE: Thrombocytopenia ([1]; 40 mg BID (n = 4), Any grade): 2 (50.0) n (%)
TEAE: Urinary white blood cell positivity ([1]; 40 mg BID (n = 4), Any grade): 1 (25.0) n (%)
TEAE: Any TEAEs ([1]; 40 mg BID (n = 4), ≥ Grade 3): 1 (25.0) n (%)
TEAE: Thrombocytopenia ([1]; 40 mg BID (n = 4), ≥ Grade 3): 1 (25.0) n (%)
Dose interruption ([1]; 40 mg BID group): one patient
TEAE: Abnormal ST segment on electrocardiogram ([1]; 60 mg BID (n = 3), Any grade): 1 (33.3) n (%)
TEAE: Abnormal T-wave on electrocardiogram ([1]; 60 mg BID (n = 3), Any grade): 1 (33.3) n (%)
TEAE: Anemia ([1]; 60 mg BID (n = 3), Any grade): 1 (33.3) n (%)
TEAE: Any TEAEs ([1]; 60 mg BID (n = 3), Any grade): 3 (100) n (%)
TEAE: Diarrhea ([1]; 60 mg BID (n = 3), Any grade): 1 (33.3) n (%)
TEAE: Elevated low-density lipoprotein ([1]; 60 mg BID (n = 3), Any grade): 2 (66.7) n (%)
TEAE: Elevated α-hydroxybutyrate dehydrogenase ([1]; 60 mg BID (n = 3), Any grade): 1 (33.3) n (%)
TEAE: Fatigue ([1]; 60 mg BID (n = 3), Any grade): 1 (33.3) n (%)
TEAE: Hypercholesterolemia ([1]; 60 mg BID (n = 3), Any grade): 1 (33.3) n (%)
TEAE: Hyperglycemia ([1]; 60 mg BID (n = 3), Any grade): 0 n (%)
TEAE: Hypertriglyceridemia ([1]; 60 mg BID (n = 3), Any grade): 2 (66.7) n (%)
TEAE: Hyperuricemia ([1]; 60 mg BID (n = 3), Any grade): 1 (33.3) n (%)
TEAE: Hypoalbuminemia ([1]; 60 mg BID (n = 3), Any grade): 2 (66.7) n (%)
TEAE: Hypoproteinemia ([1]; 60 mg BID (n = 3), Any grade): 2 (66.7) n (%)
TEAE: Leukopenia ([1]; 60 mg BID (n = 3), Any grade): 1 (33.3) n (%)
TEAE: Lymphopenia ([1]; 60 mg BID (n = 3), Any grade): 1 (33.3) n (%)
TEAE: Nausea ([1]; 60 mg BID (n = 3), Any grade): 1 (33.3) n (%)
TEAE: Neutropenia ([1]; 60 mg BID (n = 3), Any grade): 1 (33.3) n (%)
TEAE: Thrombocytopenia ([1]; 60 mg BID (n = 3), Any grade): 2 (66.7) n (%)
TEAE: Urinary white blood cell positivity ([1]; 60 mg BID (n = 3), Any grade): 1 (33.3) n (%)
TEAE: Any TEAEs ([1]; 60 mg BID (n = 3), ≥ Grade 3): 2 (66.7) n (%)
TEAE: Hypertriglyceridemia ([1]; 60 mg BID (n = 3), ≥ Grade 3): 1 (33.3) n (%)
TEAE: Thrombocytopenia ([1]; 60 mg BID (n = 3), ≥ Grade 3): 1 (33.3) n (%)
Dose interruption ([1]; 60 mg BID group): one patient
Dose reduction due to TEAEs ([1]; 60 mg BID group, thrombocytopenia): one patient
TEAE: Abnormal ST segment on electrocardiogram ([1]; 80 mg BID (n = 4), Any grade): 2 (50.0) n (%)
TEAE: Abnormal T-wave on electrocardiogram ([1]; 80 mg BID (n = 4), Any grade): 3 (75.0) n (%)
TEAE: Anemia ([1]; 80 mg BID (n = 4), Any grade): 2 (50.0) n (%)
TEAE: Any TEAEs ([1]; 80 mg BID (n = 4), Any grade): 4 (100) n (%)
TEAE: Diarrhea ([1]; 80 mg BID (n = 4), Any grade): 3 (75.0) n (%)
TEAE: Elevated low-density lipoprotein ([1]; 80 mg BID (n = 4), Any grade): 0 n (%)
TEAE: Elevated α-hydroxybutyrate dehydrogenase ([1]; 80 mg BID (n = 4), Any grade): 1 (25.0) n (%)
TEAE: Fatigue ([1]; 80 mg BID (n = 4), Any grade): 2 (50.0) n (%)
TEAE: Hypercholesterolemia ([1]; 80 mg BID (n = 4), Any grade): 1 (25.0) n (%)
TEAE: Hyperglycemia ([1]; 80 mg BID (n = 4), Any grade): 2 (50.0) n (%)
TEAE: Hypertriglyceridemia ([1]; 80 mg BID (n = 4), Any grade): 3 (75.0) n (%)
TEAE: Hyperuricemia ([1]; 80 mg BID (n = 4), Any grade): 1 (25.0) n (%)
TEAE: Hypoalbuminemia ([1]; 80 mg BID (n = 4), Any grade): 1 (25.0) n (%)
TEAE: Hypoproteinemia ([1]; 80 mg BID (n = 4), Any grade): 2 (50.0) n (%)
TEAE: Leukopenia ([1]; 80 mg BID (n = 4), Any grade): 3 (75.0) n (%)
TEAE: Lymphopenia ([1]; 80 mg BID (n = 4), Any grade): 2 (50.0) n (%)
TEAE: Nausea ([1]; 80 mg BID (n = 4), Any grade): 2 (50.0) n (%)
TEAE: Neutropenia ([1]; 80 mg BID (n = 4), Any grade): 3 (75.0) n (%)
TEAE: Thrombocytopenia ([1]; 80 mg BID (n = 4), Any grade): 1 (25.0) n (%)
TEAE: Urinary white blood cell positivity ([1]; 80 mg BID (n = 4), Any grade): 1 (25.0) n (%)
TEAE: Any TEAEs ([1]; 80 mg BID (n = 4), ≥ Grade 3): 2 (50.0) n (%)
TEAE: Hyperglycemia ([1]; 80 mg BID (n = 4), ≥ Grade 3): 1 (25.0) n (%)
TEAE: Hypertriglyceridemia ([1]; 80 mg BID (n = 4), ≥ Grade 3): 2 (50.0) n (%)
Dose reduction due to TEAEs ([1]; 80 mg BID group, QTc interval prolongation): one patient
recommended phase 2 dose (RP2D) ([1]; 7 days on, 7 days off, oral): 80 mg BID
tolerability [1]: well-tolerated
tolerability ([1]; listed as Abexinostat): favorable tolerability
TEAE: Abnormal ST segment on electrocardiogram ([1]; Total (n = 11), Any grade): 3 (27.3) n (%)
TEAE: Abnormal T-wave on electrocardiogram ([1]; Total (n = 11), Any grade): 4 (36.4) n (%)
TEAE: Anemia ([1]; Total (n = 11), Any grade): 4 (36.4) n (%)
TEAE: Any TEAEs ([1]; Total (n = 11), Any grade): 11 (100) n (%)
TEAE: Diarrhea ([1]; Total (n = 11), Any grade): 4 (36.4) n (%)
TEAE: Elevated low-density lipoprotein ([1]; Total (n = 11), Any grade): 3 (27.3) n (%)
TEAE: Elevated α-hydroxybutyrate dehydrogenase ([1]; Total (n = 11), Any grade): 3 (27.3) n (%)
TEAE: Fatigue ([1]; Total (n = 11), Any grade): 4 (36.4) n (%)
TEAE: Hypercholesterolemia ([1]; Total (n = 11), Any grade): 3 (27.3) n (%)
TEAE: Hyperglycemia ([1]; Total (n = 11), Any grade): 3 (27.3) n (%)
TEAE: Hypertriglyceridemia ([1]; Total (n = 11), Any grade): 6 (54.5) n (%)
TEAE: Hyperuricemia ([1]; Total (n = 11), Any grade): 3 (27.3) n (%)
TEAE: Hypoalbuminemia ([1]; Total (n = 11), Any grade): 5 (45.5) n (%)
TEAE: Hypoproteinemia ([1]; Total (n = 11), Any grade): 5 (45.5) n (%)
TEAE: Leukopenia ([1]; Total (n = 11), Any grade): 4 (36.4) n (%)
TEAE: Lymphopenia ([1]; Total (n = 11), Any grade): 3 (27.3) n (%)
TEAE: Nausea ([1]; Total (n = 11), Any grade): 3 (27.3) n (%)
TEAE: Neutropenia ([1]; Total (n = 11), Any grade): 5 (45.5) n (%)
TEAE: Thrombocytopenia ([1]; Total (n = 11), Any grade): 5 (45.5) n (%)
TEAE: Urinary white blood cell positivity ([1]; Total (n = 11), Any grade): 3 (27.3) n (%)
TEAE: Any TEAEs ([1]; Total (n = 11), ≥ Grade 3): 5 (45.5) n (%)
TEAE: Hyperglycemia ([1]; Total (n = 11), ≥ Grade 3): 1 (9.1) n (%)
TEAE: Hypertriglyceridemia ([1]; Total (n = 11), ≥ Grade 3): 3 (27.3) n (%)
TEAE: Thrombocytopenia ([1]; Total (n = 11), ≥ Grade 3): 2 (18.2) n (%)
dose limiting toxicity (DLT) ([1]; dose escalation 40, 60, 80 mg BID, assessed after cycle 1): No DLT
≥ grade 3 thrombocytopenia ([1]; safety set, all doses, 2/11 (abstract: grade 3)): 18.2%
≥ grade 3 hypertriglyceridemia ([1]; safety set, all doses, 3/11 (abstract: grade 3)): 27.3%
any grade TEAE: abnormal T wave on electrocardiogram ([1]; safety set, all doses, 4/11): 36.4%
any grade TEAE: anemia ([1]; safety set, all doses, 4/11): 36.4%
any grade TEAE: diarrhea ([1]; safety set, all doses, 4/11): 36.4%
any grade TEAE: fatigue ([1]; safety set, all doses, 4/11): 36.4%
any grade TEAE: leukopenia ([1]; safety set, all doses, 4/11): 36.4%
any grade TEAE: hypoalbuminemia ([1]; safety set, all doses, 5/11): 45.5%
any grade TEAE: hypoproteinemia ([1]; safety set, all doses, 5/11): 45.5%
any grade TEAE: neutropenia ([1]; safety set, all doses, 5/11): 45.5%
any grade TEAE: thrombocytopenia ([1]; safety set, all doses, 5/11): 45.5%
any grade TEAE: hypertriglyceridemia ([1]; safety set, all doses, 6/11): 54.5%
grade of most TEAEs ([1]; safety set, n = 11): grade 1 or 2
median OS ([2]; PCYC-0401, DLBCL): 10.2 months
median PFS ([2]; PCYC-0401, DLBCL): 2.8 months
median OS ([2]; PCYC-0401, FL): not reached
median PFS ([2]; PCYC-0401, FL): 10.2 months
ORR ([2]; PCYC-0401, patients with DLBCL, 5/16): 31%
ORR ([2]; PCYC-0401, patients with FL, 9/16): 56%
12-month PFS rate ([3]; FAS): 30.0%
30-month PFS rate ([3]; FAS): 20.0%
39-month OS rate ([3]; FAS): 64.8%
duration of response (DoR) ([3]; FAS): not reached
median overall survival (OS) ([3]; FAS): not reached
median progression-free survival (PFS) ([3]; FAS): 5.01 months
objective response rate (ORR) ([3]; FAS, 4/10, all doses): 40.0%
disease control rate (DCR) ([3]; FAS, 6/10): 60%
PFS of the patient who achieved CR ([3]; Patient 2, DLBCL, 40 mg BID, still on treatment): over 30 months
patients still alive ([3]; at data cutoff November 30, 2023): Seven patients
median DoR ([3]; patients with FL): 7.82 months
median PFS ([3]; patients with FL): 8.38 months
ORR ([3]; patients with FL, 3/6): 50%
DCR ([3]; patients with FL, 5/6): 83.3%
DCR ([3]; r/r DLBCL patients, 1/4): 25%
ORR ([3]; r/r DLBCL patients, 1/4): 25%
